The text below walks through data of ChEMBL document CHEMBL1137305, “High antiplasmodial activity of novel plasmepsins I and II inhibitors” (J Med Chem, 2006).

The test system of data set [1] is Plasmodium falciparum. Description: Antiplasmodial activity against chloroquine-sensitive Plasmodium falciparum D10. Format: functional, organism-based. A digest of the protocol:
(§1)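 P. falciparum (D10 and W2) grown in human A+ red cells, RPMI 1640 with 10% heat-inactivated A+ plasma, 37 °C, 1% O2/5% CO2/94% N2. Asynchronous cultures, 1-1.5% parasitemia, 1% hematocrit, exposed to serial dilutions (DMSO <1% final) for 72 h. IC50 is the mean of ≥3 experiments in duplicate.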

Data set [2] deals with Plasmodium falciparum. Briefly: Antiplasmodial activity against chloroquine-resistant Plasmodium falciparum W2. The format is functional, organism-based. The essentials: as §1
Data set [3] deals with Plasmepsin I (Plasmodium falciparum, UniProt P39898). Briefly: Inhibition of Plasmodium falciparum recombinant PLM1. The essentials:
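Recombinant proPfPLM I from E. coli BL21 Star (DE3) pLysS inclusion bodies, refolded and purified by anion exchange and size exclusion. Initial rates of cleavage of chromogenic Lys-Pro-Ile-Leu-Phe-Nph-Arg-Leu read spectrophotometrically. Ki from fits: Morrison competitive tight-binding equation, or for weaker binders at least six substrate and two or more inhibitor levels, competitive model.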

In data set [4] the target is Plasmepsin II (Plasmodium falciparum, UniProt P46925). Briefly: Inhibition of Plasmodium falciparum recombinant PLM2. The essentials:
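Recombinant pro-PLM II (E. coli BL21(DE3) pLysS, refolded from inclusion bodies) activated in 100 mM sodium acetate pH 4.7, 37 °C, 90 min. Cleavage of Lys-Glu-Phe-Val-Phe-NPhe-Ala-Leu-Lys followed at 300 nm. Inhibitors at 1-100 nM, 1% DMSO final. Ki from IC50 via Cheng-Prusoff using Michaelis-Menten Km. Mean ± SD, at least two experiments in triplicate.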

A short description of data set [5]: Cytotoxicity against human skin fibroblast at 100 uM by MTT assay. Format: cell-based. The essentials: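 Primary human skin-biopsy fibroblasts, 8 × 10⁴ per well, grown in DMEM with 10% fetal calf serum, 1% penicillin/streptomycin and 1% L-glutamine. Proliferation followed by MTT test with or without compounds up to 100 µM.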
The target of data set [6] is Plasmepsin II (Plasmodium falciparum) (UniProt P46925). Briefly: Inhibition of Plasmodium falciparum PLM2-induced human hemoglobin cleavage by SDS-PAGE. A digest of the protocol: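 Hemoglobin (10 µg) digested by preactivated recombinant PLM II (200 ng) in 100 mM sodium acetate, pH 4.7, 37 °C, with vehicle or inhibitor for 0, 10, 30 and 60 min. Stopped with SDS loading dye, boiled 5 min, resolved on 18% polyacrylamide gel.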

Data set [7] has as its target Cathepsin D (Homo sapiens) (UniProt P07339). Briefly: Inhibition of human cathepsin D at 5 uM.
Data set [8] has the same target. Briefly: Inhibition of human cathepsin D at 2 uM.
Data set [9] has the same target. Description: Inhibition of human cathepsin D at 100 uM.

Activity calls are given as the source filed them. No cut-off for these calls is given here.

Chain of Plasmepsin II (Plasmodium falciparum) (P46925 125-453 limits assumed): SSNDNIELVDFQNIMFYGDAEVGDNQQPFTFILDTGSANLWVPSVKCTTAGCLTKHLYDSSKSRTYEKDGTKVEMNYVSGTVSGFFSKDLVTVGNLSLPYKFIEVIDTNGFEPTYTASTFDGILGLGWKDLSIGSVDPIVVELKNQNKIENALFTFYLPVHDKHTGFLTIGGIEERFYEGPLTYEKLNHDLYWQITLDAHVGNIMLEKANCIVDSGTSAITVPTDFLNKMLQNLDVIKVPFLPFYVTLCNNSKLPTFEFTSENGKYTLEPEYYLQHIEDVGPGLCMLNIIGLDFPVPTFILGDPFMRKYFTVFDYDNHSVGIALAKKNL
Chain of Cathepsin D (Homo sapiens) (P07339 65-162 limits assumed): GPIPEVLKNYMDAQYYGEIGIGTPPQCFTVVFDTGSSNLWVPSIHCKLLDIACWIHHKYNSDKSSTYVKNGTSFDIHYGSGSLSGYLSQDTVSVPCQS
Chain of Cathepsin D (Homo sapiens) (P07339 169-412 limits assumed): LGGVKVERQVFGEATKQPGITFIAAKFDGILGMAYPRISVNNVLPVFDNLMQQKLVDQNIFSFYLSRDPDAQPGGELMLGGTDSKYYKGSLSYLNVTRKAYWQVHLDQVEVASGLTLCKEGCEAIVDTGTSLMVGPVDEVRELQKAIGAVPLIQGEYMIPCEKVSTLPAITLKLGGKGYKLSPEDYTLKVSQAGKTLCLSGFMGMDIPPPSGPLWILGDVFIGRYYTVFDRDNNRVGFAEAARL
Chain of Plasmepsin II (P46925 whole entry): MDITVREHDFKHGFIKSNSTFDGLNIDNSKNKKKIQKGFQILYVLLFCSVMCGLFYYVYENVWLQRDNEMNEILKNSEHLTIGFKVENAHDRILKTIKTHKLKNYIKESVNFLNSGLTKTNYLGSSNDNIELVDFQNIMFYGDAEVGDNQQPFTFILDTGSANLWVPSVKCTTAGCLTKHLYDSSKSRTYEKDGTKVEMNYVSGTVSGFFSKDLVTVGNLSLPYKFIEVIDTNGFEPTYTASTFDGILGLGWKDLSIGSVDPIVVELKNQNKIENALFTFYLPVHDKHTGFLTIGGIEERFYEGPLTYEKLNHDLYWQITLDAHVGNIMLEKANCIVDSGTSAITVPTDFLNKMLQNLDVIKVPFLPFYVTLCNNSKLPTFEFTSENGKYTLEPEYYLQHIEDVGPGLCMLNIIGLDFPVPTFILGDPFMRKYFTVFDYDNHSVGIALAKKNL
Chain of Plasmepsin I (P39898 whole entry): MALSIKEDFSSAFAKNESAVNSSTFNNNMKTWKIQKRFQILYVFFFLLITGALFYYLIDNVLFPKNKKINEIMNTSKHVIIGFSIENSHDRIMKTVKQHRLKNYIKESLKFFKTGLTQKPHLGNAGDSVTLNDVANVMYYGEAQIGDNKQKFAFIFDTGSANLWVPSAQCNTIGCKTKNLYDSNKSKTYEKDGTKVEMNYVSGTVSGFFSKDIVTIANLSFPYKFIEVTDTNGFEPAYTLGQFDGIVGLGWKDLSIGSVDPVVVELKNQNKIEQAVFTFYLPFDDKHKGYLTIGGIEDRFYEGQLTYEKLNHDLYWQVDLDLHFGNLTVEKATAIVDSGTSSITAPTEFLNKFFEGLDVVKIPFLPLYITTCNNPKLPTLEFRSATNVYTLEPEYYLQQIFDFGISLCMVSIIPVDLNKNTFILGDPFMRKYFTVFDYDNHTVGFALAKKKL

For orientation: IC50 means the concentration that gives 50% inhibition. Read a high IC50 as lower potency. The Ki is a dissociation constant, usually derived from enzyme kinetics or from competition with a known ligand. As for `CCCCNC(=O)C[C@H](O)[C@H](CC(C)C)NC(=O)[C@@H](NC(=O)c1ccc(Oc2ccc(C(=O)NCCCC(C)Nc3cc(OC)cc4cccnc34)cc2)cc1)[C@@H](C)CC` (some centres not stated), the IC50 in [1] was determined as 2.2 µM; in [2], 2 µM. Moreover, the Ki in data set [3] was 0.081 µM; in [4] it was 0.0112 µM.

As to `CCCCNC(=O)C[C@H](O)[C@H](CC(C)C)NC(=O)[C@@H](NC(=O)COc1ccc2ccccc2c1)[C@@H](C)CC`, the IC50 is 22.7 µM in [1] and 15.4 µM in data set [2]. The Ki came out at 0.727 µM in data set [3] and 0.0589 µM in data set [4].

In general, inhibition refers to the change of the read-out against control, counted positive when it falls. Higher therefore signals strong suppression. On to `CCCCNC(=O)C[C@H](O)[C@H](CC(C)C)NC(=O)[C@@H](NC(=O)c1ccc(Oc2ccc(C(=O)N[C@@H](CC(C)C)C(=O)N[C@@H](C)C(=O)NCCCC(C)Nc3cc(OC)cc4cccnc34)cc2)cc1)[C@@H](C)CC` (some centres not stated), for which the Activity in [5] came to 15%. For the same compound, the IC50 in data set [1] stood at 0.2 µM; in data set [2], 0.3 µM. For the same compound, the result in [6] was Active. Also, the Ki in data set [3] stood at 0.074 µM; in [4], 0.0263 µM. Besides, in data set [7], the inhibition stood at 50%.

`CCCCNC(=O)C[C@H](O)[C@H](CC(C)C)NC(=O)[C@@H](NC(=O)c1ccc(Oc2ccc(C(=O)N[C@@H](CC(C)C)C(=O)NCCCC(C)Nc3cc(OC)cc4cccnc34)cc2)cc1)[C@@H](C)CC` (some centres not stated): the IC50 is 0.7 µM in [1] and 0.5 µM in data set [2]. Besides, the outcome in data set [6] was Active. This compound gave an inhibition in data set [8] of 30%. For the same compound, the figures for the Ki in data set [3] and in data set [4] were 0.765 µM and 0.0121 µM, respectively.

As to `CCCCNC(=O)C[C@H](O)[C@H](CC(C)C)NC(=O)[C@@H](NC(=O)c1ccc(Oc2ccc(C(=O)N[C@@H](CC(C)C)C(=O)N[C@@H](CCCCNC(=O)OC(C)(C)C)C(=O)NCCCC(C)Nc3cc(OC)cc4cccnc34)cc2)cc1)C(C)CC` (some centres not stated), the IC50 in data set [1] was determined as 4.05 µM; in data set [2], 3.5 µM. For the same compound, the Ki in data set [3] amounted to 0.23 µM; in [4], 0.403 µM.

As for `CCCCNC(=O)C[C@H](O)[C@H](CC(C)C)NC(=O)[C@@H](NC(=O)c1ccc(Oc2ccc(C(=O)N[C@@H](CC(C)C)C(=O)N[C@@H](CCCCN)C(=O)OCCC)cc2)cc1)C(C)CC` (some centres not stated), the IC50 in data set [1] was 4.5 µM; in data set [2], 3.8 µM. Besides, the Ki was 0.011 µM in data set [3] and 0.0099 µM in [4].

Turning to `CCCCNC(=O)C[C@H](O)[C@H](CC(C)C)NC(=O)[C@@H](NC(=O)c1ccc(Oc2ccc(C(=O)N[C@@H](CC(C)C)C(=O)N[C@@H](CCCCNC(=O)OC(C)(C)C)C(=O)OCCC)cc2)cc1)C(C)CC` (some centres not stated), the IC50 in [1] and in data set [2] was 0.1 µM throughout. Also, in [6], the result was Active. The compound also came in with an inhibition in [9] of 37%. In addition, the values for the Ki in data set [3] and in [4] were 0.017 µM and 0.011 µM, respectively.

In the case of `CCCCNC(=O)C[C@H](O)[C@H](CC(C)C)NC(=O)[C@@H](NC(=O)c1ccc(Oc2ccc(C(=O)N[C@@H](CC(C)C)C(=O)N[C@@H](CC(C)C)C(=O)NCCCC(C)Nc3cc(OC)cc4cccnc34)cc2)cc1)C(C)CC` (some centres not stated), the results for the IC50 in [1] and in data set [2] were 3.6 µM and 1.7 µM, respectively. The Ki in data set [3] was 0.058 µM; in data set [4], 0.103 µM.

As to `CCCCNC(=O)C[C@H](O)[C@H](CC(C)C)NC(=O)[C@@H](NC(=O)c1ccc(Oc2ccc(C(=O)N[C@@H](C)C(=O)N[C@@H](CCCCN)C(=O)NCCCC(C)Nc3cc(OC)cc4cccnc34)cc2)cc1)[C@@H](C)CC` (some centres not stated), the IC50 in data set [1] was 0.8 µM; in data set [2], 1.4 µM. Also, the results for the Ki in data set [3] and in data set [4] were 0.033 µM and 0.0106 µM, respectively.

With `CCCCNC(=O)C[C@H](O)[C@H](CC(C)C)NC(=O)[C@@H](NC(=O)c1ccc(Oc2ccc(C(=O)N[C@@H](C)C(=O)N[C@@H](C)C(=O)NCCCC(C)Nc3cc(OC)cc4cccnc34)cc2)cc1)[C@@H](C)CC` (some centres not stated), the IC50 in [1] is 1.3 µM; in [2], 1.2 µM. The Ki in data set [3] was 0.001 µM; in [4] it was 0.0039 µM.
